Experimental data published in ChEMBL document CHEMBL3745654, “N-Alkylated arylsulfonamides of (aryloxy)ethyl piperidines: 5-HT(7) receptor selectivity versus multireceptor profile” (Bioorg Med Chem, 2016).

Assays:
[1] = biological target: Histamine H1 receptor (Homo sapiens) (UniProt P35367); assay: Displacement of [3H]-pyrilamine from human recombinant histamine H1 receptor expressed in HEK293 cells at 1 uM after 60 mins by Scintillation counting method; type: cell-based
[2] = biological target: T1, 5-hydroxytryptamine receptor 2C (Homo sapiens) (UniProt P28335); assay: Displacement of [3H]-mesulergine from human recombinant serotonin 5-HT2C receptor expressed in HEK293 cells at 1 uM incubated for 120 mins by scintillation counting method; type: cell-based
T1 sequence (whole entry): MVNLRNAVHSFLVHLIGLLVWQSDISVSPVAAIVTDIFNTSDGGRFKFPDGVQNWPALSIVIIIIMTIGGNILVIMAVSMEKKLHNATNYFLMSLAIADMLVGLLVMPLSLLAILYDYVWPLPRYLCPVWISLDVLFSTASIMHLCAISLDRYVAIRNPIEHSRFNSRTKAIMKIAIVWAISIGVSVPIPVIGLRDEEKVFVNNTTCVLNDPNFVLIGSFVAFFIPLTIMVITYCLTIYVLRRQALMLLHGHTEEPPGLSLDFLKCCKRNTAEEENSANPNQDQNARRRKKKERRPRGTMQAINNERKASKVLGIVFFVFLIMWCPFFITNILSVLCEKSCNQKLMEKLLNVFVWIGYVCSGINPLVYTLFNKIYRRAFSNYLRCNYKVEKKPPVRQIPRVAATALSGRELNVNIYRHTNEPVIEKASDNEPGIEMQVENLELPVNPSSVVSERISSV

[3] = Metabolic stability in mouse liver microsomes assessed as retention time of compound at 20 uM at pH 7.4 incubated for 15 mins by UPLC/MS analysis in presence of NADPH; type: ADME; settings: pH 7.4, 0.25 h
Summary of the method: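 Compound (20 µM) incubated with mouse liver microsomes (0.2 mg/ml) in 100 mM potassium phosphate, pH 7.4, 37 °C. Reaction started with NADPH-regenerating system; blank without NADPH run in parallel. Sampling at 5, 15, 30 and 60 min (some to 120 min), in duplicate. Levallorphan internal standard; UPLC/MS quantitation. t1/2 from ln % remaining vs time.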

[4] = biological target: T2, Adrenergic receptor alpha-1 (Rattus norvegicus, UniProt P15823+P23944+P43140); assay: Displacement of [3H]-Prazosin form rat cerebral cortex alpha-1 adrenergic receptor after 60 mins by scintillation counting method; type: tissue-based
T2 sequence (P15823 whole entry): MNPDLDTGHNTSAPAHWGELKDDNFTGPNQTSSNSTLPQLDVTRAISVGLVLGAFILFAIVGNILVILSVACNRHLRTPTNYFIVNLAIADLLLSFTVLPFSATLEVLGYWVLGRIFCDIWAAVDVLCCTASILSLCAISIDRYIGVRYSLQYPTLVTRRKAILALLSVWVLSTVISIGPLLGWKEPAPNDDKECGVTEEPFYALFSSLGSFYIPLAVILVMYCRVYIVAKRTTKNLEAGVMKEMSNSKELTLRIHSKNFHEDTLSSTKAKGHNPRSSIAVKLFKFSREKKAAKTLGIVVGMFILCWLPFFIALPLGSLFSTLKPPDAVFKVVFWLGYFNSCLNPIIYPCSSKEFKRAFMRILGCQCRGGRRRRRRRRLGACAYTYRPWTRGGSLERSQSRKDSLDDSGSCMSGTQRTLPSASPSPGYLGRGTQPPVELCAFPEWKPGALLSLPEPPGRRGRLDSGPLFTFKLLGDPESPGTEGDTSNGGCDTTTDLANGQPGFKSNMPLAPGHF
T2 sequence (P23944 whole entry): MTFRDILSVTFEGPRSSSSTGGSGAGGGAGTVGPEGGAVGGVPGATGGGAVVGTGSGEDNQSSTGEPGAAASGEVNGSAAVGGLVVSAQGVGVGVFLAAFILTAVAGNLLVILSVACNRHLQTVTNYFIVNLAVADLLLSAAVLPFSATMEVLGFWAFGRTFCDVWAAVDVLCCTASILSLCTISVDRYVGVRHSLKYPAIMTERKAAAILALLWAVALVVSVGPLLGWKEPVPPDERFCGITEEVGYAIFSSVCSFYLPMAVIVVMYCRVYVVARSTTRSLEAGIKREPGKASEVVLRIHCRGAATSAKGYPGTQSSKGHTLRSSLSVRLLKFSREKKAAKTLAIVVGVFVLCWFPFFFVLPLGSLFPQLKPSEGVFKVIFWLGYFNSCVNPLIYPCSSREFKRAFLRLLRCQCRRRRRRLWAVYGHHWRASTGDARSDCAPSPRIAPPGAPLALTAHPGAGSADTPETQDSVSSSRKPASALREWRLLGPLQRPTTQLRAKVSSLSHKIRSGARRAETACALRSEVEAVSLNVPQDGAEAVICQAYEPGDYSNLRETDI
T2 sequence (P43140 whole entry): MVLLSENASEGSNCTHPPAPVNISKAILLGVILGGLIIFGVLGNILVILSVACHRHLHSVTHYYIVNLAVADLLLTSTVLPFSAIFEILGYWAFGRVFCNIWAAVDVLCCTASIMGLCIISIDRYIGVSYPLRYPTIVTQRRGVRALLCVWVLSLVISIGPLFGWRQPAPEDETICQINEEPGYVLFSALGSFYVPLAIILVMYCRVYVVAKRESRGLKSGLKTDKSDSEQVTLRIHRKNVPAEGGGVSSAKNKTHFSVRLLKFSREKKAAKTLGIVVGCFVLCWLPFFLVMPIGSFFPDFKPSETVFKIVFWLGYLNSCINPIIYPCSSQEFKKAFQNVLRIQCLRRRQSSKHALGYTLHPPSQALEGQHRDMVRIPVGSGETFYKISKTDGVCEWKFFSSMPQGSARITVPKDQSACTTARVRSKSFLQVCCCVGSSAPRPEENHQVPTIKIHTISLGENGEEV
Summary of the method: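 Rat cerebral cortex membranes incubated with [3H]-prazosin (22 Ci/mmol; 0.6 nM). Compound tested at seven or eight concentrations (1 nM upward). Ki calculated by Cheng–Prusoff.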

[5] = biological target: T3, Muscarinic acetylcholine receptor M1 (Homo sapiens) (UniProt P11229); assay: Displacement of [3H]-pirenzepine from human recombinant muscarinic M1 receptor expressed in CHO cells at 1 uM after 60 mins by Scintillation counting method; type: cell-based
T3 sequence (whole entry): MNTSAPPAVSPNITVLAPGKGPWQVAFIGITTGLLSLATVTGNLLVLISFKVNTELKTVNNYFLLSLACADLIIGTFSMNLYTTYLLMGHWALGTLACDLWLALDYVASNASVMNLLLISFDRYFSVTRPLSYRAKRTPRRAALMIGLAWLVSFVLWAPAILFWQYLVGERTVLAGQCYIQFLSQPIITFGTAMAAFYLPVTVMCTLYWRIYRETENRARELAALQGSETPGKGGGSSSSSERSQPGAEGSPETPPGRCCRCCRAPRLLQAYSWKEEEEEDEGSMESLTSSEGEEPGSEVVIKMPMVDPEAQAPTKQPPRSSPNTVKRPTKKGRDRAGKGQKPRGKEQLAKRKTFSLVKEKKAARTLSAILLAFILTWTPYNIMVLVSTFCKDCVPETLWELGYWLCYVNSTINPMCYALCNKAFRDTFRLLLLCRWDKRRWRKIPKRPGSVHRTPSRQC

[6] = Intrinsic clearance in mouse liver microsomes at 20 uM at pH 7.4 incubated for 15 mins by UPLC/MS analysis in presence of NADPH; type: ADME; settings: read-out: CLH

Sequence of Histamine H1 receptor (Homo sapiens) (P35367 whole entry): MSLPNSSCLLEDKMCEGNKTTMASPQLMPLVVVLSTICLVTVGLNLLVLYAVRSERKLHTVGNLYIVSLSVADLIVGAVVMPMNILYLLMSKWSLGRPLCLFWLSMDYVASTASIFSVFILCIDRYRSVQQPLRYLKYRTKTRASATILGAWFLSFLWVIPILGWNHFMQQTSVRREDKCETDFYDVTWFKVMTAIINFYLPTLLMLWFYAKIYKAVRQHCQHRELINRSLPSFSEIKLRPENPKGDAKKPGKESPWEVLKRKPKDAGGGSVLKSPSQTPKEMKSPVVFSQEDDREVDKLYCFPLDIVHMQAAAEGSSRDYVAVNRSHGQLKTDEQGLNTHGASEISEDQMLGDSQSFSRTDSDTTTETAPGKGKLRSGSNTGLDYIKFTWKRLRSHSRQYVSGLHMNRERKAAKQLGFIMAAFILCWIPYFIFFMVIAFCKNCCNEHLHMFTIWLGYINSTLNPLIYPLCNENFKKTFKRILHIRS

| SMILES | inhibition [1] [%] | inhibition [2] [%] | Retention_time [3] [min] | Ki [4] [nM] | inhibition [5] [%] | microsomal CLint at 20 µM [6] [µL/min/mg] |
| --- | --- | --- | --- | --- | --- | --- |
| CN(C1CCN(CCOc2ccccc2C(C)(C)C)CC1)S(=O)(=O)c1cnn(C)c1 | < 64 | < 17 | 5.22 | > 300 | < 17 | 190 |
| Cn1cc(S(=O)(=O)N(CC2CC2)C2CCN(CCOc3ccccc3C(C)(C)C)CC2)cn1 | < 64 | < 17 | 5.74 | > 300 | < 17 | 77.9 |
| Cn1cc(S(=O)(=O)N(CC2CC2)C2CCN(CCOc3ccccc3-c3ccccc3)CC2)cn1 | < 64 | < 17 | 5.46 | > 300 | < 17 | 55.9 |
| CN(C1CCN(CCOc2ccccc2-c2ccccc2)CC1)S(=O)(=O)c1cnn(C)c1 | < 64 | < 17 | 4.88 | > 300 | < 17 | 167 |
